High-throughput results deposited in PubChem BioAssay by several laboratories.
Mdm2 ligase inh – MDM2-luciferase reporter signal enhancers, primary screen, MDM2 E3 ligase inhibitor project, cell-based, luminescence, 1536-well; E3 ubiquitin-protein ligase Mdm2 (Homo sapiens), Q00987; cell-based MDM2 ubiquitination luciferase reporter, 2 h; 0 = plate control, 100 = twice control, blank-subtracted; AID 1230, 2008; 210,000 tested, 0.11% active; signal enhancement, % at 5 µM;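 active means signal enhancement of 30% or more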;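 further: luminescence tracks abundance of the self-degrading MDM2-luciferase fusion protein; higher signal means inhibition of MDM2 E3 ligase activity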
Target sequence (Q00987 whole entry, looked up, the tested form may be a part): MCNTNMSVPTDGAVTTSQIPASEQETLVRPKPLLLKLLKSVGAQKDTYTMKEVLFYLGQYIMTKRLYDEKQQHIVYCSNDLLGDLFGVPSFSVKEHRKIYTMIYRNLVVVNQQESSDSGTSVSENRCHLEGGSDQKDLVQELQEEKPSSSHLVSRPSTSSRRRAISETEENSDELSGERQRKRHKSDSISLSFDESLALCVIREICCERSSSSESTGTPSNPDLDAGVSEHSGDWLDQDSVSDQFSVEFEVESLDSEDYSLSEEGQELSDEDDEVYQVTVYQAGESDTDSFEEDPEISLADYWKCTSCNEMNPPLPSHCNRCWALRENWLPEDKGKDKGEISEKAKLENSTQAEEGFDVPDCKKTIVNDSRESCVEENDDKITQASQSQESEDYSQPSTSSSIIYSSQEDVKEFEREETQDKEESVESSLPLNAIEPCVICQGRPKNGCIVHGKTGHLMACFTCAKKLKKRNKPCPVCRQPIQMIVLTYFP
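system = mammalian cells stably expressing self-ubiquitinating, self-degrading MDM2 E3–luciferase fusion | quantity = 2000 cells per well seeded | incubation = 4 h cell settling then 2 h compound exposure, 37 °C | signal = SteadyLite luminescence, 15 min reagent step | benchmarks = plate control and blank wells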
STAT1 act – STAT1 signaling activators, primary screen, cell-based, HTS, luciferase reporter. NIH 3T3 STAT1-luciferase reporter, IFN-gamma, luminescence; 100% = IFN-gamma alone, no compound. AID 932, 2007. activation (% of control), % at 5.5 µM. 200,000 tested, 2.6% active;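 active means activation above the screen-wide mean activation plus 3 SD, cut at about 130% in these data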
AHR activator – AHR activators, primary screen, cell-based, luminescence, luciferase reporter, human; activation, % at 5 µM; AHR-responsive luciferase reporter cells; 320,000 tested, 2.5% active; Aryl hydrocarbon receptor (Homo sapiens), P35869; in the data active means activation above about 47%
NF-kB expr up – activators of NF-kB expression in neurons, primary screen, cell-based, HTS | human neuronal cells, NF-kB reporter expression; stronger effect = higher value | fold change at 12.5 µM | 190,000 tested, 1.6% active; in the data active means fold change above about 3.3
APP 5'UTR act – activators of APP 5'UTR luciferase reporter, primary screen, SH-SY5Y cells; 190,000 tested, 1% active; activation, % at 2 µM; AID 1276, 2008; SH-SY5Y APP 5'UTR luciferase reporter, luminescence; zero percent = DMSO vehicle wells;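 active means activation above a set limit, based on mean plus 3 SD of controls, cut at about 140% in these data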
PERK inh – block of dimerizer-induced PERK translation repression, primary screen, PERK inhibitor project, CHO PERK-DD cells, SEAP luminescence, HTS | 220,000 tested, 0.17% active | AID 1416, 2008 | inhibition, % at 5.6 µM | Eukaryotic translation initiation factor 2-alpha kinase 3 (Homo sapiens), Q9NZJ5 | CHO PERK-DD fusion, SEAP luminescence translation reporter;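 active means inhibition above the mean inhibition of all tested compounds plus 3 SD, set separately per screening campaign, cut at about 2.9% in these data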;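 further: PERK kinase domain activated by AP20187 dimerizer at 100 nM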
AHR act cf – AHR activators, confirmation, cell-based, luminescence, luciferase reporter, human. human cells, AHR-responsive luciferase reporter. 2,300 tested, 87% active. shares compounds with AHR activator. activation, % at 9 µM; in the data active means activation above about 49%;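 further: HepG2 hepatoma cells carrying a DRE-driven firefly luciferase reporter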
PXR act counter – human PXR activators, counter-screen for AHR activator project, cell-based, luciferase luminescence | shares compounds with AHR activator | activation, % at 11.6 µM | 2,300 tested, 88% active | cell-based PXR reporter; in the data active means activation above about 11%;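 further: human hepatoma DPX-2 cells expressing full-length human PXR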
Hits are given with their value; n = inactive; x = not tested or not shown. The list is not random: actives were taken first. Their share in the collection is about 4.5%.

SMILES	Mdm2 ligase inh	STAT1 act	AHR activator	NF-kB expr up	APP 5'UTR act	PERK inh	AHR act cf	PXR act counter
COc1ccc(Nc2ccnc(Nc3ccc(OC)cc3)n2)cc1	n	n	82.8	n	n	n	61.9	37.0
Cc1ccc(C23CC4CC(CC(C(=O)N(C)C)(C4)C2)C3)cc1	x	x	n	x	x	x	x	x
CC(C)c1ccc(NC(=O)c2sccc2-n2cccc2)cc1	n	n	84	n	n	n	113	46
COc1ccc(Nc2nc(C)cc(C)c2C#N)cc1OC	n	n	113.5	n	n	n	58.8	20.0
C=CCn1c(SCC(=O)NC2(C)CCS(=O)(=O)C2)nc2ccccc21 (stereo unspecified)	x	x	n	x	x	x	x	x
O=C(CC1Nc2cccc3cccc(c23)NC1=O)Nc1ccc(F)cc1 (stereo unspecified)	n	n	98.1	n	n	n	104.2	91.8
CC(=O)NCCNc1nc2c(-c3ccccc3)nnn2c2ccccc12	x	x	88.0	x	x	x	112.9	18.6
Cc1csc(Sc2ccc(S(=O)(=O)N3CCCC3)cn2)n1	n	n	n	n	n	n	x	x
Fc1cccc(NC(=S)Nc2cccc3ccccc23)c1	x	x	82.2	x	x	x	62.3	100.3
CC1=CCC(C(=O)O)C(C(=O)Nc2ccc(-c3nc4ccc(C)cc4s3)cc2)C1 (stereo unspecified)	n	x	n	x	x	n	x	x
CC12CC3(C)CC(C)(C1)CC(C(=O)NCc1cccnc1)(C2)C3	x	x	n	x	x	x	x	x
C=CCn1c(SCC(=O)N2CCCC2)nc2c([nH]c3ccccc32)c1=O	x	x	86	x	x	x	98	125
COc1ccc(CNC(=O)CN(C(=O)CCC(=O)Nc2nccs2)c2ccc3c(c2)OCO3)cc1	x	x	n	x	x	x	x	x
COc1ccccc1NC(=O)C1CCCN(c2cnccn2)C1 (stereo unspecified)	x	x	95.8	x	x	x	79.8	24.0
[O-][n+]1onc2c3cc(-c4ccccc4)nnc3ccc21	n	n	88.1	n	n	n	107.6	x
COc1ccc2[nH]c(C)c(CCN(Cc3cccs3)C(=S)Nc3ccc(F)cc3)c2c1	n	n	n	n	n	n	x	x
O=C(COc1ccc(Cl)cc1)Nc1ccc(C(=O)O)cc1NC(=O)COc1ccc(Cl)cc1	x	x	n	x	x	x	x	x
O=C(N/N=C\c1ccccc1)c1sccc1-n1cccc1	n	n	82	n	n	n	127	25
COc1ccc(-c2nc3n(c2C)Cc2ccccc2-3)cc1	n	x	80.1	x	x	n	149.0	17.2
CCN1CCN(C(=O)C(C)Nc2cc(Cl)c(OC)cc2OC)CC1 (stereo unspecified)	n	n	n	n	n	n	x	x
O=C1Nc2ccccc2/C1=C/c1ccccc1F	x	x	94.0	x	x	x	93.3	16.6
CCn1c(O)c(/C=C2\C=Nc3ccccc32)sc1=Nc1ccccc1	n	n	n	n	n	n	x	x
COc1cc(OC)cc(-c2nc3ccccc3s2)c1	n	n	89.9	n	n	n	107.2	10.6
Cc1sc2ncnc(NCCCn3ccnc3)c2c1C	n	n	127	n	n	n	102	22
O=C(NCc1cccs1)c1cc(-c2ccccc2)on1	n	n	n	n	n	n	x	x
O=C1CC(c2ccco2)CC(O)=C1C=Nc1cc(Cl)ccc1Cl (stereo unspecified)	n	n	n	n	n	n	x	x
O=C(Nc1ccc(S(=O)(=O)Nc2ccccn2)cc1)C(F)(F)F	x	n	n	n	n	n	x	x
Cc1nc(-c2cccnc2)sc1C(=O)Nc1ccc(C(F)(F)F)cc1	n	n	95.5	n	n	n	61.4	10.3
COc1ccc(/C=C/C(=O)c2cc3c(cc2N)OCO3)cc1	n	n	95.9	3.77	145.2	n	127.8	26.3
CN1CCN(CC(=O)Nc2c(C(=O)c3ccccc3)oc3ccccc23)CC1	x	x	79.4	x	x	x	61.5	19.5
